≈ marks a conversion by molar mass, not a printed value.
What was measured:
Assay type in all cases: functional
Staphylococcus aureus [1] = assay: Antibacterial activity against epidemic methicillin-resistant Staphylococcus aureus 16 after 18 hrs
How it was run: (§1)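 Broth microdilution in Mueller-Hinton broth adjusted to 20 mg/L Ca2+ and 10 mg/L Mg2+. Overnight cultures diluted in 0.9% saline to 5 ×10^5 cfu against a MacFarland standard. Compounds serially diluted twofold, inoculum added, incubated 37 °C for 18 h. DMSO (3.125%) control included. MIC taken as lowest concentration with no visible growth, done in duplicate. MTT (5 mg/mL methanolic) used.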

Staphylococcus aureus [2] = assay: Antibacterial activity against tetracycline-resistant Staphylococcus aureus XU212 after 18 hrs; conditions: XU212, 18 h; how it was run: as §1
Staphylococcus aureus [3] = assay: Antibacterial activity against macrolide-resistant Staphylococcus aureus RN4220 after 18 hrs; conditions: RN4220, 18 h; how it was run: as §1
Staphylococcus aureus [4] = assay: Antibacterial activity against […] Staphylococcus aureus ATCC 25923 after 18 hrs; conditions: ATCC 25923, 18 h; how it was run: as §1
Staphylococcus aureus [5] = assay: Antibacterial activity against […] Staphylococcus aureus SA1199B after 18 hrs; how it was run: as §1
Staphylococcus aureus [6] = assay: Antibacterial activity against epidemic methicillin-resistant Staphylococcus aureus 15 after 18 hrs; how it was run: as §1

| Compound | MIC (Staphylococcus aureus [1]) | MIC (Staphylococcus aureus [2]) | MIC (Staphylococcus aureus [3]) | MIC (Staphylococcus aureus [4]) | MIC (Staphylococcus aureus [5]) | MIC (Staphylococcus aureus [6]) |
| --- | --- | --- | --- | --- | --- | --- |
| C=C(C)[C@@H]1CCC(C)=C[C@H]1c1c(OC)cc(CCCCC)cc1OC | > 128 µg/mL | > 128 µg/mL | > 128 µg/mL | > 128 µg/mL | > 128 µg/mL | > 128 µg/mL |
| C=C(C)[C@@H]1CCC(C)=C[C@H]1c1c(O)cc(CCCCC)cc1OC | > 128 µg/mL | > 128 µg/mL | > 128 µg/mL | > 128 µg/mL | > 128 µg/mL | > 128 µg/mL |
| C=C(C)[C@@H]1CCC(C)=C[C@H]1c1c(O)cc(CCCCC)cc1O [CANNABIDIOL] | 1 µg/mL (≈ 3.18 µM) | 1 µg/mL (≈ 3.18 µM) | 1 µg/mL (≈ 3.18 µM) | 0.5 µg/mL (≈ 1.59 µM) | 1 µg/mL (≈ 3.18 µM) | 1 µg/mL (≈ 3.18 µM) |
| CCCCCc1cc(O)c(C/C=C(\C)CCC=C(C)C)c(O)c1 [CANNABIGEROL] | 1 µg/mL (≈ 3.16 µM) | 1 µg/mL (≈ 3.16 µM) | 1 µg/mL (≈ 3.16 µM) | 1 µg/mL (≈ 3.16 µM) | 1 µg/mL (≈ 3.16 µM) | 2 µg/mL (≈ 6.32 µM) |
| CCCCCc1cc(O)cc(O)c1 [WHILE OLIVETOL] | 64 µg/mL (≈ 355 µM) | 64 µg/mL (≈ 355 µM) | 64 µg/mL (≈ 355 µM) | 128 µg/mL (≈ 710 µM) | 64 µg/mL (≈ 355 µM) | 64 µg/mL (≈ 355 µM) |
| CC[C@H]1OC(=O)[C@H](C)[C@@H](O[C@H]2C[C@@](C)(OC)[C@@H](O)[C@H](C)O2)[C@H](C)[C@@H](O[C@@H]2O[C@H](C)C[C@H](N(C)C)[C@H]2O)[C@](C)(O)C[C@@H](C)C(=O)[C@H](C)[C@@H](O)[C@]1(C)O [ERYTHROMYCIN] | > 128 µg/mL | > 128 µg/mL | 64 µg/mL (≈ 87.2 µM) | 0.25 µg/mL (≈ 0.341 µM) | 0.25 µg/mL (≈ 0.341 µM) | > 128 µg/mL |
| Oc1cccc(O)c1 [RESORCINOL] | > 256 µg/mL | > 256 µg/mL | > 256 µg/mL | > 256 µg/mL | > 256 µg/mL | > 256 µg/mL |
| CCCCCc1cc(O)c2c(c1)OC(C)(C)c1ccc(C)cc1-2 [CANNABINOL] |  | 1 µg/mL (≈ 3.22 µM) | 1 µg/mL (≈ 3.22 µM) | 1 µg/mL (≈ 3.22 µM) | 1 µg/mL (≈ 3.22 µM) | 1 µg/mL (≈ 3.22 µM) |
| C=C(C)[C@@H]1CCC(C)=C[C@H]1c1c(O)cc(CCCCC)c(C(=O)OC)c1O | > 128 µg/mL | > 128 µg/mL | > 128 µg/mL | > 128 µg/mL | > 128 µg/mL | > 128 µg/mL |
| CCCCCc1cc(OC)c(C/C=C(\C)CCC=C(C)C)c(OC)c1 | > 128 µg/mL | > 128 µg/mL | > 128 µg/mL | > 128 µg/mL | > 128 µg/mL | > 128 µg/mL |
| Cc1onc(-c2ccccc2)c1C(=O)N[C@@H]1C(=O)N2[C@@H]1SC(C)(C)[C@@H]2C(=O)O [OXACILLIN] | > 128 µg/mL | 128 µg/mL (≈ 319 µM) | 0.25 µg/mL (≈ 0.623 µM) | 0.125 µg/mL (≈ 0.311 µM) | 0.25 µg/mL (≈ 0.623 µM) | 32 µg/mL (≈ 79.7 µM) |
| CCCCCc1cc(OC(C)=O)c(C/C=C(\C)CCC=C(C)C)c(OC(C)=O)c1 | > 128 µg/mL | > 128 µg/mL | > 128 µg/mL | > 128 µg/mL | > 128 µg/mL | > 128 µg/mL |
| CCCCCc1cc(O)c2c(c1)OC(C)(C)[C@@H]1CCC(C)=C[C@@H]21 [DRONABINOL] | 0.5 µg/mL (≈ 1.59 µM) | 1 µg/mL (≈ 3.18 µM) | 1 µg/mL (≈ 3.18 µM) | 1 µg/mL (≈ 3.18 µM) | 2 µg/mL (≈ 6.36 µM) | 2 µg/mL (≈ 6.36 µM) |
| CCCCCc1cc(O)cc(O)c1C/C=C(\C)CCC=C(C)C |  | 0.5 µg/mL (≈ 1.58 µM) | 1 µg/mL (≈ 3.16 µM) | 1 µg/mL (≈ 3.16 µM) | 2 µg/mL (≈ 6.32 µM) | 2 µg/mL (≈ 6.32 µM) |
| CCCCCc1cc2c(c(O)c1C(=O)O)[C@@H]1C=C(C)CC[C@H]1C(C)(C)O2 [DELTA9-TETRAHYDROCANNABINOLIC ACID A] | 4 µg/mL (≈ 11.2 µM) | 8 µg/mL (≈ 22.3 µM) | 4 µg/mL (≈ 11.2 µM) | 4 µg/mL (≈ 11.2 µM) | 8 µg/mL (≈ 22.3 µM) | 8 µg/mL (≈ 22.3 µM) |
| C=C(C)[C@@H]1CCC(C)=C[C@H]1c1c(O)cc(CCCCC)c(C(=O)O)c1O [CANNABIDIOLIC ACID] | 2 µg/mL (≈ 5.58 µM) | 2 µg/mL (≈ 5.58 µM) | 2 µg/mL (≈ 5.58 µM) | 2 µg/mL (≈ 5.58 µM) | 2 µg/mL (≈ 5.58 µM) | 2 µg/mL (≈ 5.58 µM) |
| CCn1cc(C(=O)O)c(=O)c2cc(F)c(N3CCNCC3)cc21 [NORFLOXACIN] | 128 µg/mL (≈ 401 µM) | 4 µg/mL (≈ 12.5 µM) | 1 µg/mL (≈ 3.13 µM) | 1 µg/mL (≈ 3.13 µM) | 32 µg/mL (≈ 100 µM) | 0.5 µg/mL (≈ 1.57 µM) |
| CN(C)[C@@H]1C(O)=C(C(N)=O)C(=O)[C@@]2(O)C(O)=C3C(=O)c4c(O)cccc4[C@@](C)(O)[C@H]3C[C@@H]12 [TETRACYCLINE] | 0.125 µg/mL (≈ 0.281 µM) | 128 µg/mL (≈ 288 µM) | 0.25 µg/mL (≈ 0.563 µM) | 0.25 µg/mL (≈ 0.563 µM) | 0.25 µg/mL (≈ 0.563 µM) | 0.125 µg/mL (≈ 0.281 µM) |
| C=C(C)[C@@H]1CCC(C)=C[C@H]1c1c(O)cc(O)cc1CCCCC | 1 µg/mL (≈ 3.18 µM) | 1 µg/mL (≈ 3.18 µM) | 1 µg/mL (≈ 3.18 µM) | 1 µg/mL (≈ 3.18 µM) | 1 µg/mL (≈ 3.18 µM) | 1 µg/mL (≈ 3.18 µM) |
| CCCCCc1cc(O)c(C/C=C(\C)CCC=C(C)C)c(O)c1C(=O)O [CANNABIGEROLIC ACID] | 4 µg/mL (≈ 11.1 µM) | 4 µg/mL (≈ 11.1 µM) | 2 µg/mL (≈ 5.55 µM) | 4 µg/mL (≈ 11.1 µM) | 4 µg/mL (≈ 11.1 µM) | 2 µg/mL (≈ 5.55 µM) |
| CCCCCc1cc(O)c(C/C=C(\C)CCC(O)C(C)(C)O)c(O)c1 (configuration not stated) [CARMAGEROL] | 32 µg/mL (≈ 91.3 µM) | 16 µg/mL (≈ 45.6 µM) | 32 µg/mL (≈ 91.3 µM) | 16 µg/mL (≈ 45.6 µM) | 32 µg/mL (≈ 91.3 µM) | 16 µg/mL (≈ 45.6 µM) |
| C=C(C)[C@@H]1CCC(C)=C[C@H]1c1c(OC(C)=O)cc(CCCCC)cc1OC(C)=O | > 128 µg/mL | > 128 µg/mL | > 128 µg/mL | > 128 µg/mL | > 128 µg/mL | > 128 µg/mL |
| CCCCCc1cc(O)c(C/C=C(\C)CCC=C(C)C)c(O)c1C(=O)OCCc1ccccc1 | > 128 µg/mL | > 128 µg/mL | > 128 µg/mL | > 128 µg/mL | > 128 µg/mL | > 128 µg/mL |
| C=C(C)C1CCC(C)=CC1c1c(CCCCC)cc(O)c([C@@H]2C=C(C)CC[C@H]2C(=C)C)c1O (some centres not stated) | > 128 µg/mL | > 128 µg/mL | > 128 µg/mL | > 128 µg/mL | > 128 µg/mL | > 128 µg/mL |
| C=C(C)[C@@H]1CCC(C)=C[C@H]1c1c(O)cc(CCCCC)c(C(=O)OCCc2ccccc2)c1O | > 128 µg/mL | > 128 µg/mL | > 128 µg/mL | > 128 µg/mL | > 128 µg/mL | > 128 µg/mL |
| CCCCCc1cc(O)c(C/C=C(\C)CCC=C(C)C)c(O)c1C(=O)OC |  | 64 µg/mL (≈ 171 µM) |  |  | 64 µg/mL (≈ 171 µM) |  |
| CCCCCc1cc(O)c2c(c1)OC(C)(CCC=C(C)C)C=C2 (configuration not stated) [CANNABICHROMENE] | 2 µg/mL (≈ 6.36 µM) | 1 µg/mL (≈ 3.18 µM) | 2 µg/mL (≈ 6.36 µM) | 2 µg/mL (≈ 6.36 µM) | 2 µg/mL (≈ 6.36 µM) | 2 µg/mL (≈ 6.36 µM) |
| CCCCCc1cc(O)c(C/C=C(\C)CCC=C(C)C)c(OC)c1 | > 128 µg/mL | > 128 µg/mL | > 128 µg/mL | > 128 µg/mL | > 128 µg/mL | > 128 µg/mL |

— ChEMBL document CHEMBL1156638, “Antibacterial cannabinoids from Cannabis sativa: a structure-activity study” (2008)
